Reference: ChEMBL document CHEMBL1909548, “Ligustrazine derivatives. Part 5: design, synthesis and biological evaluation of novel ligustrazinyloxy-cinnamic acid derivatives as potent cardiovascular agents” (Eur J Med Chem, 2011)

Assays:
ECV-304 [1] = assay: Protection against H2O2-induced toxicity in human ECV304 cells assessed as proliferation rate at 100 uM pretreated for 24 hrs before H2O2 challenge measured after 12 hrs by MTT assay; type: functional; conditions: read-out: Activity
Outline: (§1)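 ECV-304 cells were seeded at 6×10³/well and grown to confluence. Cells were pretreated 24 h with compound in DMSO (final ≤0.05%), then given H2O2 (150) for 12 h at 37 °C, 5% CO2. MTT (5 mg/mL) was added for 4 h, formazan dissolved in DMSO, and A570 read. Proliferation rate = [OD(compd)−OD(H2O2)]/[OD(control)−OD(H2O2)]×100%. EC50 was calculated from proliferation rates by formula.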

ECV-304 [2] = assay: Protection against H2O2-induced toxicity in human ECV304 cells assessed as proliferation rate at 25 uM pretreated for 24 hrs before H2O2 challenge measured after 12 hrs by MTT assay; type: functional; conditions: read-out: Activity; outline: as §1
ECV-304 [3] = assay: Protection against H2O2-induced toxicity in human ECV304 cells assessed as proliferation rate at 50 uM pretreated for 24 hrs before H2O2 challenge measured after 12 hrs by MTT assay; type: functional; conditions: read-out: Activity; outline: as §1
ECV-304 [4] = assay: Protection against H2O2-induced toxicity in human ECV304 cells assessed as proliferation rate pretreated for 24 hrs before H2O2 challenge measured after 12 hrs by MTT assay; type: functional, cell-based; outline: as §1
ECV-304 [5] = assay: Protection against H2O2-induced toxicity in human ECV304 cells assessed as proliferation rate at 12.5 uM pretreated for 24 hrs before H2O2 challenge measured after 12 hrs by MTT assay; type: functional; conditions: read-out: Activity; outline: as §1
[6] = Antiplatelet activity in rabbit platelet rich plasma assessed as inhibition rate of ADP-induced platelet aggregation at 50 uM after 5 mins by aggregometry; type: functional; conditions: Oryctolagus cuniculus
Outline: (§2)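 Rabbit platelet-rich plasma obtained by centrifuging blood at 1000 rpm for 5 min. Platelet-poor plasma (3000 rpm, 15 min) served as the reference. Platelets were adjusted to 3×10¹¹/L. PRP was mixed with compound at final levels 400, 200, 100 or 50 and incubated at 37 °C for 5 min before aggregation was read. IC50 was derived by linear regression.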

[7] = Antiplatelet activity in rabbit platelet rich plasma assessed as inhibition of ADP-induced platelet aggregation after 5 mins by aggregometry; type: functional; conditions: Oryctolagus cuniculus; outline: as §2
[8] = Antiplatelet activity in rabbit platelet rich plasma assessed as inhibition rate of ADP-induced platelet aggregation at 100 uM after 5 mins by aggregometry; type: functional; conditions: Oryctolagus cuniculus; outline: as §2
[9] = Antiplatelet activity in rabbit platelet rich plasma assessed as inhibition rate of ADP-induced platelet aggregation at 200 uM after 5 mins by aggregometry; type: functional; conditions: Oryctolagus cuniculus; outline: as §2
[10] = Antiplatelet activity in rabbit platelet rich plasma assessed as inhibition rate of ADP-induced platelet aggregation at 400 uM after 5 mins by aggregometry; type: functional; conditions: Oryctolagus cuniculus; outline: as §2
ECV-304 [11] = assay: Ratio of Ligustrazine EC50 to compound EC50 for protection against H2O2-induced toxicity in human ECV304 cells pretreated for 24 hrs before H2O2 challenge measured after 12 hrs by MTT assay

Row | IC50 [7] | SMILES | growth at 100 µM (ECV-304 [1]) | growth at 25 µM (ECV-304 [2]) | growth at 50 µM (ECV-304 [3]) | EC50 (ECV-304 [4]) | growth at 12.5 µM (ECV-304 [5]) | inhibition at 50 µM [6] | inhibition at 100 µM [8] | inhibition at 200 µM [9] | inhibition at 400 µM [10] | EC50 ratio (TMP/compound) (ECV-304 [11])
1 | 1380 µM | CCOC(=O)/C=C/c1ccc(OCc2nc(C)c(C)nc2C)c(O)c1 | 37.3% | -8.45% | 10.3% | 139 µM | -18.7% | 13.9% | 23% | 25.7% | 41.8% | –
2 | 631 µM | CCOC(=O)/C=C/c1cc(OC)c(OCc2nc(C)c(C)nc2C)c(OC)c1 | -180% | -81.9% | -94.2% | 2310 µM | -31.1% | 31% | 35% | 38.5% | 48.1% | –
3 | 628 µM | CCOC(=O)/C=C/c1cccc(OCc2nc(C)c(C)nc2C)c1 | – | -180% | 278% | 4330 µM | -1.52% | 14.5% | 29.4% | 34.8% | 43% | –
4 | 502 µM | CCOC(=O)/C=C/c1ccccc1OCc1nc(C)c(C)nc1C | – | -109% | 327% | 1540 µM | -1.24% | 16.4% | 30.1% | 33.4% | 48.1% | –
5 | > 2000 µM | CCOC(=O)/C=C/c1cc(Cl)ccc1OCc1nc(C)c(C)nc1C | – | -94.4% | -186% | 16900 µM | -0.46% | 7.66% | 11.3% | 14.5% | 18.7% | –
6 | 1400 µM | Cc1nc(C)c(COc2ccc(/C=C/C(=O)O)cc2)nc1C | 46.6% | 2.01% | 90.4% | 86 µM | -55% | 18.8% | 13.4% | 29% | 27.6% | –
7 | 176 µM | Cc1nc(C)c(COc2ccc(/C=C/C(=O)O)cc2O)nc1C | 170% | 131% | 157% | 46 µM | 15.3% | 3.46% | 11.8% | 60% | 87% | –
8 | 54 µM | Cc1nc(C)c(COc2ccccc2/C=C/C(=O)O)nc1C | -34.6% | 370% | 237% | 499 µM | 183% | 46.1% | 62.3% | 70.2% | 76.8% | –
9 | 1050 µM | Cc1nc(C)c(COc2ccc(Cl)cc2/C=C/C(=O)O)nc1C | – | -44% | -153% | 9300 µM | -98.3% | 24.7% | 38.4% | 45.6% | 67% | –
10 | 1310 µM | Cc1nc(C)c(COc2c(Br)cc(Br)cc2/C=C/C(=O)O)nc1C | -24.8% | 4.21% | 48.5% | 155 µM | -22.3% | 18.1% | 20% | 33.1% | 37.4% | –

More lines, now with the values behind:

Row | SMILES | IC50 [7] | growth at 100 µM (ECV-304 [1]) | growth at 25 µM (ECV-304 [2]) | growth at 50 µM (ECV-304 [3]) | EC50 (ECV-304 [4]) | growth at 12.5 µM (ECV-304 [5]) | inhibition at 50 µM [6] | inhibition at 100 µM [8] | inhibition at 200 µM [9] | inhibition at 400 µM [10] | EC50 ratio (TMP/compound) (ECV-304 [11])
11 | COc1cc(/C=C/C(=O)O)cc(OC)c1OCc1nc(C)c(C)nc1C | 182 µM | -132% | -33.8% | -95.9% | 3530 µM | -74.6% | 33% | 41% | 47.3% | 64.3% | –
12 | CCOC(=O)/C=C/c1ccc(OCc2nc(C)c(C)nc2C)cc1 | > 2000 µM | -7.56% | -10.8% | -6.36% | 206 µM | -1.79% | 9.8% | 11.9% | 15.5% | 22.7% | –
13 | CCOC(=O)/C=C/c1ccc(OCc2nc(C)c(C)nc2C)c(OC)c1 | 449 µM | 70.2% | 43.5% | 50.9% | 109 µM | 29.5% | 26.2% | 36.9% | 40.2% | 49.5% | –
14 | CCOC(=O)/C=C/c1cccc(OC)c1OCc1nc(C)c(C)nc1C | > 2000 µM | – | 58.7% | 16.6% | 3040 µM | -92.5% | 6.97% | 10.5% | 12.5% | 28.1% | –
15 | CCOC(=O)/C=C/c1cc(Br)cc(Br)c1OCc1nc(C)c(C)nc1C | > 2000 µM | – | -6.88% | 73.9% | 1590 µM | -25.7% | 9.8% | 13.5% | 15.8% | 16.1% | –
16 | CCOC(=O)/C=C/c1cc(Br)c(OCc2nc(C)c(C)nc2C)c(Br)c1 | > 2000 µM | – | 57% | 66.1% | 1970 µM | -130% | 6.77% | 10.7% | 16.3% | 20.7% | –
17 | COc1cc(/C=C/C(=O)O)ccc1OCc1nc(C)c(C)nc1C | 157 µM | -19.6% | -22.4% | -17.8% | 295 µM | -12.5% | 17.5% | 47% | 51.9% | 73.2% | –
18 | Cc1nc(C)c(COc2cccc(/C=C/C(=O)O)c2)nc1C | 161 µM | 175% | 378% | 473% | 20 µM | 306% | 30% | 46.6% | 57.2% | 60.8% | 30
19 | COc1cccc(/C=C/C(=O)O)c1OCc1nc(C)c(C)nc1C | 522 µM | – | -0.71% | 50.3% | 3590 µM | -164% | 8.97% | 26.1% | 28.4% | 47.6% | –
20 | Cc1nc(C)c(COc2c(Br)cc(/C=C/C(=O)O)cc2Br)nc1C | 1290 µM | -85.8% | -104% | -113% | 3280 µM | -83.8% | 5.3% | 62.8% | 38.6% | 55.4% | –
21 | Cc1nc(C)c(C)nc1C [LIGUSTRAZINE] | – | 42.8% | 12.7% | 22.1% | 600 µM | 10.4% | – | – | – | – | –
22 | O=C(O)/C=C/c1ccc(Cn2ccnc2)cc1 [OZAGREL] | 360 µM | – | – | – | – | – | 23.3% | 27.3% | 45.4% | 55.3% | –
